Experiments:
[1] = test system: Cavia porcellus; experiment: The compound was tested in vivo for the inhibition of U-46619-induced bronchoconstriction in guinea pig, 1 hr after oral administration at a dose of 1.25 mg/Kg.; format: functional; conditions: PIG1, po
In short: (§1)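 Guinea pigs received drug suspended in 5% gum arabic orally 1 h before U-46619 challenge. The result is percent inhibition of bronchoconstriction versus control, tested with Dunnett's test.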

[2] = species: Oryctolagus cuniculus; experiment: Concentration required to reduced U-46619-induced contraction of the rabbit aorta by 50%.(values in parentheses are 95% confidence limits); format: functional
[3] = species: Homo sapiens; experiment: Concentration required to reduced U-46619-induced aggregation of human platelet by 50%.(values in parentheses are 95% confidence limits); format: functional
In short: (§2)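 Healthy male volunteers, medication-free for at least 10 days, gave blood into 3.8% sodium citrate. PRP was adjusted to 400000 platelets/µL with PPP, preincubated at 37 °C for 2 min, then given drug or vehicle for 2 min. Aggregation was triggered with submaximal U-46619 (1–3 µM) and read photometrically (Born).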

[4] = species: Cavia porcellus; experiment: Compound was evaluated for inhibition of specific binding of [3H]U-46619 to guinea pig platelet membrane.; format: functional
In short: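 Guinea pig blood was drawn by cardiac puncture into 0.315% citrate plus 1 mM aspirin (final). PRP platelets were washed in 25 mM Tris-HCl/5 mM MgCl2 pH 7.4, sonicated, and the 100000 g pellet used at 1 mg/mL protein. Membranes were incubated with 4 nM [3H]U-46619 and drug at 25 °C for 30 min, then filtered and counted. The IC50 is for specific binding, with 2–6 replicates per dose.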

[5] = test system: Rattus norvegicus; experiment: The compound was tested in vivo for the inhibition of U-46619-induced bronchoconstriction in rat, 1 hr after oral administration at a dose of 5 mg/Kg.; format: functional
In short: (§3)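 Male Sprague-Dawley rats received drug suspended in 5% gum arabic orally 1 h before U-46619 (30 µg/kg, iv). Bronchoconstriction was recorded by the Konzett-Rössler method and expressed as percent inhibition versus control, tested with Dunnett's test.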

[6] = test system: Cavia porcellus; experiment: The compound was tested in vivo for the inhibition of U-46619-induced bronchoconstriction in guinea pig, 1 hr after oral administration at a dose of 5 mg/Kg.; format: functional; conditions: PIG1, po; in short: as §1
[7] = test system: Thromboxane A2 receptor (Cavia porcellus); experiment: Inhibition of specific binding of [3H]U-46619 to TXA2/PGH2 receptor in guinea pig platelet membrane
[8] = species: Homo sapiens; experiment: Concentration required to reduced U-46619-induced aggregation of human platelet by 50%.; format: functional; in short: as §2
[9] = species: Oryctolagus cuniculus; experiment: Concentration required to reduced U-46619-induced contraction of the rabbit aorta by 50%.; format: functional
[10] = test system: Rattus norvegicus; experiment: The compound was tested in vivo for the inhibition of U-46619-induced bronchoconstriction in rat, 1 hr after oral administration at a dose of 1.25 mg/Kg.; format: functional; in short: as §3
[11] = test system: Cavia porcellus; experiment: The compound was tested in vivo for the inhibition of U-46619-induced bronchoconstriction in guinea pig, 1 hr after oral administration at a dose of 0.31 mg/Kg.; format: functional; conditions: PIG1, po; in short: as §1
[12] = species: Oryctolagus cuniculus; experiment: Concentration required to reduced U-46619-induced contraction of the rabbit aorta by 50%; format: functional
[13] = test system: Cavia porcellus; experiment: compound was tested in vivo for the inhibition of U-46619-induced bronchoconstriction in guinea pig, 1 hr after oral administration at a dose of 1.25 mg/Kg.; format: functional; conditions: PIG1, po; in short: as §1
[14] = test system: Rattus norvegicus; experiment: Compound was tested in vivo for the inhibition of U-46619-induced bronchoconstriction in rat, 1 hr after oral administration at a dose of 5 mg/Kg.; format: functional; conditions: read-out: Inhibition; in short: as §3
[15] = species: Homo sapiens; experiment: Concentration required to reduced U-46619-induced aggregation of human platelet by 50%; format: functional; in short: as §2
[16] = test system: Cavia porcellus; experiment: Compound was tested in vivo for the inhibition of U-46619-induced bronchoconstriction in guinea pig, 1 hr after oral administration at a dose of 5 mg/Kg.; format: functional; conditions: PIG1, po, read-out: Inhibition; in short: as §1

CC(=O)c1c(C)c(C)c(O)c(C(CCCCCC(=O)O)c2ccc(F)cc2)c1C (stereo unspecified)
inhibition in vivo at 1.25 mg/kg [1]: 22%
IC50 [2]: 0.27 µM
IC50 [3]: 0.069 µM
IC50 [4]: 0.08 µM
inhibition in vivo at 5 mg/kg [5]: 42%
inhibition in vivo at 5 mg/kg [6]: 76%
IC50 [7]: 0.08 µM

Cc1c(C)c(C=O)c(C)c(C(CCCCCC(=O)O)c2ccc(F)cc2)c1O (stereo unspecified)
IC50 [8]: 0.31 µM
inhibition in vivo at 1.25 mg/kg [1]: < 67%
IC50 [4]: 0.0044 µM
IC50 [9]: 0.01 µM
inhibition in vivo at 5 mg/kg [5]: 68%
inhibition in vivo at 1.25 mg/kg [10]: < 54%
inhibition in vivo at 5 mg/kg [6]: 84%
inhibition in vivo at 0.31 mg/kg [11]: 33%

COCc1c(C)c(C)c(O)c(C(CCCCCC(=O)O)c2ccc(F)cc2)c1C (stereo unspecified)
IC50 [7]: 0.34 µM

Cc1c(O)c(C(CCCCCC(=O)O)c2ccc(F)cc2)c(C)c2c1CC(=O)C2 (stereo unspecified)
inhibition in vivo at 5 mg/kg [6]: < 42%
IC50 [7]: 0.079 µM

Cc1c(C)c2c(c(C(CCCCCC(=O)O)c3ccc(F)cc3)c1O)CCCC2=O (stereo unspecified)
IC50 [7]: 0.076 µM

O=C(O)Cc1ccc(CCNS(=O)(=O)c2ccc(Cl)cc2)cc1 [DALTROBAN]
IC50 [8]: 0.64 µM
inhibition in vivo at 1.25 mg/kg [1]: 36%
IC50 [9]: 0.12 µM
inhibition in vivo at 5 mg/kg [5]: < 73%
inhibition in vivo at 5 mg/kg [6]: < 84%
IC50 [7]: 0.062 µM

Cc1c(C)c2c(c(C(CCCCCC(=O)O)c3ccc(F)cc3)c1O)CCC2=O (stereo unspecified)
inhibition in vivo at 1.25 mg/kg [1]: 59%
IC50 [2]: 0.027 µM
IC50 [3]: 0.078 µM
IC50 [4]: 0.013 µM
inhibition in vivo at 5 mg/kg [5]: 78%
inhibition in vivo at 1.25 mg/kg [10]: < 50%
inhibition in vivo at 5 mg/kg [6]: < 95%
inhibition in vivo at 0.31 mg/kg [11]: -3%
IC50 [7]: 0.013 µM

CC(=O)c1c(C)c(C)c(C(CCCCCC(=O)O)c2ccc(F)cc2)c(O)c1C (stereo unspecified)
IC50 [7]: 0.25 µM

Cc1c(C)c(C(=O)O)c(C)c(C(CCCCCC(=O)O)c2ccc(F)cc2)c1O (stereo unspecified)
IC50 [7]: 3.2 µM

Cc1c(C)c(C=O)c(C)c(C(CCCCCC(=O)O)c2ccccc2)c1O (stereo unspecified)
IC50 [8]: 1.4 µM
IC50 [9]: 0.19 µM
inhibition in vivo at 5 mg/kg [6]: 30%

Cc1c(C)c(Br)c(C)c(C(CCCCCC(=O)O)c2ccc(F)cc2)c1O (stereo unspecified)
IC50 [7]: 0.2 µM

Cc1c(C)c(CO)c(C)c(C(CCCCCC(=O)O)c2ccc(F)cc2)c1O (stereo unspecified)
IC50 [2]: 0.032 µM
IC50 [3]: 0.079 µM
inhibition in vivo at 5 mg/kg [5]: < 65%
inhibition in vivo at 1.25 mg/kg [10]: < 40%
inhibition in vivo at 0.31 mg/kg [11]: 57%
IC50 [7]: 0.032 µM

Cc1c(C)c(C)c(C(CCCCCC(=O)O)c2ccc(F)cc2)c(O)c1C (stereo unspecified)
IC50 [7]: 0.13 µM

Cc1c(C)c(Cl)c(C)c(C(CCCCCC(=O)O)c2ccc(F)cc2)c1O (stereo unspecified)
IC50 [7]: 0.84 µM

Cc1c(C)c(CCO)c(C)c(C(CCCCCC(=O)O)c2ccc(F)cc2)c1O (stereo unspecified)
IC50 [7]: 0.25 µM

Cc1c(C)c2c(c(C(CCCCCC(=O)O)c3ccc(F)cc3)c1O)CCC2 (stereo unspecified)
IC50 [7]: 0.16 µM

Cc1cc(C)c(O)c(C(CCCCCC(=O)O)c2ccc(F)cc2)c1C (stereo unspecified)
IC50 [7]: 0.24 µM

Cc1c(C)c(C(CCCCCC(=O)O)c2ccc(F)cc2)c(O)c(C)c1CO (stereo unspecified)
IC50 [7]: 0.65 µM

CCCCC(=O)c1c(C)c(C)c(O)c(C(CCCCCC(=O)O)c2ccc(F)cc2)c1C (stereo unspecified)
IC50 [7]: 0.19 µM

Cc1c(C)c(CO)c(C)c(C(CCCCCC(=O)O)c2ccccc2)c1O (stereo unspecified)
IC50 [7]: 0.82 µM

Cc1cc(C)c(C(CCCCCC(=O)O)c2ccc(F)cc2)c(O)c1C (stereo unspecified)
IC50 [7]: 0.45 µM

Cc1c(O)c(C(CCCCCC(=O)O)c2ccc(F)cc2)c(C)c2c1CCC2 (stereo unspecified)
IC50 [12]: 0.23 µM
inhibition in vivo at 1.25 mg/kg [13]: 37%
inhibition in vivo at 5 mg/kg [14]: 48%
IC50 [15]: 0.31 µM
inhibition in vivo at 5 mg/kg [16]: 76%
IC50 [7]: 0.049 µM
